From PubChem BioAssay
The list is not random: actives were taken first. Their share in the collection is about 1.9%.
RAD54 branch: inhibitors of human RAD54 branch migration, primary screen, biochemical, fluorescence, single point; 0.14% of 360,000 active; inhibition, % at 10.4 µM; RAD54 Holliday junction branch migration, FAM/BHQ fluorescence; AID 602329, 2012;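 active = mean normalized replicate activity at least 40 and at least half of replicates scoring 40 or more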;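 also: inhibitors cause a drop in the FAM fluorescence signal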
PglD inh: C. jejuni PglD acetyltransferase inhibitors, primary screen, biochemical, DTNB colorimetric, single point | UDP-N-acetylbacillosamine N-acetyltransferase PglD (Campylobacter jejuni) | AID 602405, 2012 | purified PglD enzyme, DTNB colorimetric CoA detection | 0.098% of 360,000 active | inhibition, % at 12.5 µM; in the data active = inhibition above about 16%, passing the limit was not always enough
rRNA inh HTS: reduced GFP signal of wild-type E. coli, primary screen, bacterial rRNA inhibitor project, GFP/RFP fluorescence, OD600, single point | GFP signal change (wild-type ribosome), % (test concentration not listed) | 1.6% of 350,000 active | E. coli WT GFP vs humanized-ribosome RFP mutants, 24 h; hits give low values; DMSO median 0, no signal -100 | AID 720706, 2013;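 active = significant combined selectivity score with lowered wild-type GFP, culture density cut under 30%, mutant RFP and density less affected; inactive = any of these conditions unmet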
RAD52 anneal inh: RAD52 DNA annealing inhibitors, primary screen, biochemical, FRET, single point, set 2; recombinant RAD52 DNA annealing, FRET fluorescence; inhibition, % at 18.7 µM; 0.46% of 360,000 active; AID 651710, 2012;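 active = every replicate showing at least 50% inhibition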
Cneo AK release: Cryptococcus neoformans cell lysis inducers, primary screen, AK release luminescence, single concentration. C. neoformans lysis, adenylate kinase release luminescence, 4 h; normalised: neutral wells 0, clomiphene wells 100. lysis activity, % at 15 µM. 0.2% of 360,000 active;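 active = mean lysis activity across replicates of at least 80%, whatever share of replicates individually reach that level; inactive = mean lysis activity below 80%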
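Material – log-phase Cryptococcus neoformans yeast cells · Input – 5 × 10^6 yeast cells/mL · Medium – fresh YPD growth medium · Doses – single compound concentration per well · Timing – static 4 h at 37 °C with compound, 1 h detection · Detection – adenylate kinase release luminescence · Read-out – signal increase indicating cell lysis · Control set – Clomiphene as positive lysis control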
Hits are given with their value; 0 = inactive; - = no result given.

SMILES	RAD54 branch	PglD inh	rRNA inh HTS	RAD52 anneal inh	Cneo AK release
O=C(/C=C/c1ccccc1O)c1ccccc1	0	0	-19	0	0
Cc1ccccc1CSCc1nc2ccccc2[nH]1	-	-	-22.2	0	-
S=C(NCc1ccco1)Nc1ccc(Cl)cc1Cl	-	-	0	0	-
Cc1ccc(Nc2nc(Cl)nc3ncn(C)c23)c(C)c1	0	0	-36.0	0	0
CC(=O)c1c(C)nc2ccc(C)cc2c1-c1ccccc1	0	-	-36	0	0
Cc1noc(C)c1NC(=O)Nc1ccc2c(c1)C(=O)N([C@@H](C)CO)C[C@H](C)[C@H](CN(C)C(=O)Nc1ccc3c(c1)OCO3)O2	0	0	0	0	0
C[C@@H]1CN([C@@H](C)CO)S(=O)(=O)c2ccc(-c3cccnc3)cc2O[C@H]1CN(C)C(=O)C1CC1	-	-	0	-	-
CC(Oc1ccc2c(c1)c1ccnc3c4ccccc4c(=O)n2c13)C(=O)NCCN1CCOCC1 (configuration not stated)	89	0	-	-	0
O=C(NC1CCCC1)N1CCCCN2[C@H](CO)[C@@H](c3ccc(-c4cncnc4)cc3)[C@H]2C1	0	0	0	0	106
C[C@H]1CN([C@@H](C)CO)C(=O)Cc2cc(N(C)C)ccc2O[C@@H]1CN(C)C(=O)Nc1ccc(C(F)(F)F)cc1	0	0	0	0	141.6
CCC(=O)N1C[C@@H](C)[C@H](OC)CN(C)C(=O)c2cc(NC(=O)CC(F)(F)F)ccc2OC[C@@H]1C	-	-	0	0	-
Cc1ccc(NC(=O)c2c(-c3ccccc3Cl)noc2C)nc1	-	-	0	0	-
O=C(CNC(=O)c1cccs1)OCc1ccc(Br)cc1	0	0	-25.8	0	0
O=C(c1ccncc1)N1CC2(C1)[C@@H](c1ccccc1)[C@@H](CO)N2C(=O)c1ccncc1	-	-	0	0	-
Cc1ccnc(Nc2nc(-c3ccc(F)cc3)cs2)c1	0	0	-36.4	0	0
COc1ccc(CN(C)C[C@@H]2Oc3c(NC(=O)Nc4cccc5ccccc45)cccc3C(=O)N([C@@H](C)CO)C[C@@H]2C)cc1	0	0	0	0	114
O=C(C1=C[C@H](c2ccc(C(F)(F)F)cc2)C[C@H](OCCCCO)O1)N1CCCCCCC1	0	0	-	0	0
CO[C@H]1CN(C)C(=O)c2cc(NC(=O)Nc3cccc(Cl)c3)ccc2OC[C@H](C)N(C)C[C@H]1C	0	0	0	0	0
CCc1ccc(/C=C2\SC(=S)N(CCCC(=O)NCCCN3CCOCC3)C2=O)cc1	0	0	-27.0	0	0
COc1cc(OC)cc(C(=O)Nc2cccc3ccccc23)c1	0	0	0	0	0
CCCCCC(=O)NC(=S)Nc1ccc(N2CCOCC2)cc1	-	-	-27	0	-
C[C@@H]1CN([C@@H](C)CO)S(=O)(=O)c2ccc(C#CC(C)(C)O)cc2O[C@H]1CN(C)CC1CCCC1	0	0	0	0	0
CC(C)NC(=O)N(C)C[C@H]1Oc2c(NC(=O)Cn3cnnn3)cccc2C(=O)N([C@H](C)CO)C[C@@H]1C	-	-	0	-	-
C[C@@H]1CN([C@H](C)CO)C(=O)c2cccc(NC(=O)c3ccncc3)c2O[C@@H]1CN(C)C(=O)Nc1ccc(F)cc1	0	0	0	0	0
CO[C@H]1CN(C)C(=O)c2ccc(NC(=O)C3CCOCC3)cc2OC[C@@H](C)N(C(=O)c2ccccc2)C[C@@H]1C	-	-	0	-	-
O=C(N/N=C/C(Br)=C/c1ccccc1)C(O)c1ccccc1 (configuration not stated)	0	0	-27	0	0
C[C@@H]1CN([C@@H](C)CO)C(=O)c2cc(N(C)C)ccc2O[C@@H]1CN(C)C(=O)Nc1ccc(C(F)(F)F)cc1	0	0	0	0	116.8
C[C@H]1CN([C@@H](C)CO)C(=O)c2cc(C#CC(C)(C)O)cnc2O[C@H]1CN(C)C(=O)C1CCCCC1	-	-	0	-	-
Cc1cc(=O)[nH]c(SCC(=O)c2ccc(F)c(C)c2)n1	0	0	0	0	0
